Screens deposited in PubChem BioAssay by The Scripps Research Institute Molecular Screening Center.
Sampled rows, rich in hits. Any-hit rate of the full collection: about 1.2%.
EBNA-1 inhibitor: blocks EBNA-1 binding to DNA; EBNA-1 DNA binding, fluorescence polarization; inhibition, % at 14.8 µM; 0.34% of 300,000 active; in the data active means inhibition above about 28%
ZTA counter: blocks Epstein-Barr virus ZTA, an EBNA-1 counter-screen | inhibition, % at 11 µM | AID 2234 | P03206 | ZTA-DNA binding, fluorescence polarization | 0.15% of 320,000 active; in the data active means inhibition above about 33%
Target sequence (P03206 whole entry, looked up): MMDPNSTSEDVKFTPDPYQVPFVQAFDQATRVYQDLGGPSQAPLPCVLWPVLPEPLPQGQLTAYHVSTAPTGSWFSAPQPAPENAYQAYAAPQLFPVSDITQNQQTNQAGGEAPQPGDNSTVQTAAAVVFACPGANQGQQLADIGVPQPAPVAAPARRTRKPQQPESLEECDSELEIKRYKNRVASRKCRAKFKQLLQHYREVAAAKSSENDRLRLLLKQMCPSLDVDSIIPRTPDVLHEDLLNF
HCV NS3 hel inh: blocks Hepatitis C virus NS3 helicase unwinding; NS3 helicase DNA unwinding, Cy5 molecular beacon fluorescence; inhibition, % at 10.9 µM; 0.56% of 290,000 active; AID 1800;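 active means inhibition above the mean of all tested compounds plus 3 SD, set per campaign, cut at about 35% in these data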;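 further: 0% = DMSO wells and 100% = thioflavine S control wells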
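Measured by: Cy5 fluorescence, 0 and 60 min reads / Assay system: NS3 helicase fragment of HCV / Control set: low DMSO, high thioflavine S at 110 µM / Times: 1 h reaction at 25 °C, ATP-initiated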
core dimer inh: HCV core protein dimerization inhibition; TR-FRET GST/Flag-core106 dimerization, 1536-well; 0.33% of 300,000 active; inhibition, % at 5 µM; AID 1899;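 active means inhibition above the mean of all tested compounds plus 3 SD, set per screening campaign, cut at about 45% in these data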
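assay system = GST-tagged and Flag-tagged HCV core protein residues 1-106 | controls = unlabelled core106 and no-GST-core106 wells | incubation = compound-protein-antibody incubation 4 h at 22.5 °C | probe or stimulus = Eu donor and XL665 acceptor anti-tag antibodies | read-out = % inhibition based on acceptor/donor emission ratio | signal = TR-FRET 671 and 617 nm emission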
EBNA-1 inh conf: EBNA-1 (EBV) inhibition, confirmation; shares compounds with EBNA-1 inhibitor; Recombinant EBNA-1 DBD, Cy5-DNA fluorescence polarization; inhibition, % at 14.8 µM; 35% of 830 active;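 active means mean inhibition across replicates above a set limit taken from the earlier primary screen, cut at about 28% in these data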;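 further: plate controls were EBNA-1 protein with DMSO for no effect and wells lacking EBNA-1 for full effect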
ZTA DNA inh trip: blocks Epstein-Barr virus ZTA in triplicate, EBNA-1 counter-screen. inhibition, % at 11.1 µM. Zta-ZRE DNA binding, Cy5 fluorescence polarization. shares compounds with EBNA-1 inhibitor. 830 tested, under 10 active. AID 2328;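 active means mean inhibition over triplicates above a set limit taken from the primary EBNA-1 screen, cut at about 37% in these data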;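 further: purified full length Zta protein with Cy5 labeled ZRE DNA probe; 0% = Zta with DMSO and 100% = wells lacking Zta protein; inhibitors lower polarization by freeing the labeled DNA probe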
* = called active by the depositor; nt = no result shown.

SMILES	EBNA-1 inhibitor	ZTA counter	HCV NS3 hel inh	core dimer inh	EBNA-1 inh conf	ZTA DNA inh trip
Cn1nnnc1SCc1ccc(C(=O)Nc2ccc(Br)cc2)cc1	39.4*	6.6	-0.4	-1.1	17.8	1.4
COc1ccc2cc(/C=N/NC(=O)c3ccc(CN(c4ccc(C)c(C)c4)S(C)(=O)=O)cc3)c(Cl)nc2c1	53.4*	-2.8	-1.0	15.7	24.2	14.0
O=C(Cn1nnc(-c2ccccc2NC(=O)c2cccs2)n1)Nc1ccccc1	27.6*	3.5	-0.3	9.1	47.3*	2.4
CCOC(=O)c1cc2cc(CC(=O)c3ccc(OCC)cc3O)ccc2o1	27.8*	-8.6	0.1	0.3	29.6*	9.2
Cc1ccc(C)c(N(CC(=O)Nc2ccc(-c3nc4ccc(C)cc4s3)cc2)S(C)(=O)=O)c1	36.0*	9.1	-3.3	-43.4	2.6	-9.6
c1ccc(C2Nc3cccc4cccc(c34)N2)cc1	0.8	-13.6	14.8	3.0	nt	nt
O=C(CCCN1C(=O)/C(=C/c2cccs2)SC1=S)NNC(=O)c1ccccc1O	40.1*	19.7	3.6	-2.5	20.4	7.6
COc1ccc(-c2csc(N3C(=N)SCC3=O)n2)cc1	44.2*	2.6	-0.7	1.6	16.4	-0.9
COc1ccc(C(=O)Nc2ccccc2-c2nnn(CC(=O)NCc3ccco3)n2)cc1	54.3*	1.7	1.3	1.3	15.3	5.8
CCCCOC(=O)Nc1nnc(Cc2ccc(Cl)cc2)s1	-6.0	-12.6	-4.3	3.5	nt	nt
Cc1nc(-c2ccccc2)nc2[nH]c(-c3ccccc3)cc(=O)c12	27.6*	-4.6	-9.4	8.6	18.2	-3.2
O=C(NCc1ccc2c(c1)OCO2)C12CN(Cc3ccccc3)CC1C(c1cccc([N+](=O)[O-])c1)=NO2 (stereo not drawn)	174.0*	10.8	-5.7	31.4	-20.7	-4.9
Cc1ccc2c(c1)CCCN2C(=O)c1cc(C)on1	1.0	22.1	5.3	-5.1	nt	nt
COc1ccc2cc(/C=N/NC(=O)CN(c3ccccc3)S(=O)(=O)c3ccccc3)c(Cl)nc2c1	34.6*	-4.0	2.9	16.3	7.5	-10.4
CCc1nnc(NC(=O)CSc2ccc(-c3nc4ccc(C)cc4[nH]3)cn2)s1	44.6*	-6.0	-6.8	9.3	14.7	-1.7
COc1ccc2cc(/C=N/NC(=O)c3c(Cl)cnn3C)c(Cl)nc2c1	-1.2	-3.4	-12.0	-0.9	nt	nt
COc1ccc(CC(=O)Nc2ccc3c(C)cc(=O)oc3c2)cc1OC	40.1*	-8.5	-7.0	-0.1	8.2	0.3
COc1ccccc1C(=O)Nc1ccc(-c2nnn(CC(=O)NCc3ccco3)n2)cc1	42.0*	3.0	-2.4	19.0	51.9*	19.1
Cc1ccc(OCc2nnc(NC(=O)c3ccco3)s2)c(C)c1	45.6*	3.5	-3.7	5.5	-2.3	-1.5
O=C/C(=C\Nc1ccc(C(=O)N2CCOCC2)cc1)c1nc2ccccc2o1	9.0	-1.9	-2.2	-0.1	nt	nt
Cc1ccc2nc(-c3ccc(SCC(=O)O)nc3)[nH]c2c1	0.6	-6.2	5.7	-2.9	nt	nt
O=C(O)COCC(=O)Nc1cc(C(F)(F)F)cc(C(F)(F)F)c1	-1.6	8.6	-2.9	-5.2	nt	nt
CCCOC(=O)c1cccc(NC(=O)COc2ccc([N+](=O)[O-])cc2)c1	109.0*	3.7	-4.6	-3.2	6.5	3.7
O=C(OCc1ccccc1)N1CCc2ccccc21	-0.3	15.6	-0.9	10.2	nt	nt
Cn1c(=O)c(C(=O)CSc2nnc(Nc3ccccc3)s2)c(N)n(Cc2ccccc2)c1=O	35.1*	-3.3	1.8	30.6	13.8	4.0
SMILES	EBNA-1 inhibitor	ZTA counter	HCV NS3 hel inh	core dimer inh	EBNA-1 inh conf	ZTA DNA inh trip
O=C(CSc1nc2ncc(Cl)cc2[nH]1)c1c[nH]c2ccccc12	31.0*	-13.6	-10.9	6.0	17.9	7.5
COC(=O)[C@H](Cc1ccccc1)NC(=O)O[C@H]1C(=O)c2ccc(OC)cc2O[C@@H]1c1ccc2c(c1)OCO2	28.7*	-24.5	4.9	0.7	-0.2	2.1
CCCCN1CC(=O)N2[C@H]3c4cc(Br)ccc4OC[C@@H]3[C@H](C(=O)OCC)[C@]2(C)C1=O	nt	-7.3	nt	nt	nt	nt
O=c1c2cc(Cl)ccc2nc(-c2ccc([N+](=O)[O-])cc2)n1O	0.5	-5.9	-5.9	-24.8	nt	nt
O=c1/c(=C\c2cc([N+](=O)[O-])cc([N+](=O)[O-])c2O)sc2nc3ccccc3n12	27.5*	7.0	16.7	13.0	28.3*	24.8
COC(=O)COc1ccc(/C=N/NC(=O)c2ccc(N(Cc3ccccc3)S(C)(=O)=O)cc2)cc1	67.5*	-19.9	-10.0	-54.9	15.8	-0.2
Nc1c(C(=O)Nc2ccc3c(c2)OCCO3)nnn1Cc1cccc(Br)c1	35.7*	-0.7	nt	-0.7	29.8*	0.8
O=C(CSc1nc(O)cc(=O)n1-c1ccccc1)NC1CCCCC1	-5.6	-0.7	6.5	-0.3	nt	nt
CCn1c(COc2ccccc2C)nnc1SCC(=O)Nc1cc(C)on1	50.4*	-0.3	-4.2	-1.7	3.2	13.2
NS(=O)(=O)c1ccc(NC(=O)/C=C/c2ccc3c(c2)OCO3)cc1	43.8*	32.5	-19.1	2.4	13.7	13.4
O=C(Nc1cc(F)cc(F)c1)c1ccc(NCCc2ccccc2)c([N+](=O)[O-])c1	74.4*	11.2	-3.5	9.8	5.2	7.2
Cc1cccc(OCC(=O)N/N=C\C=C\c2ccc3c(c2)OCO3)c1C	58.7*	-6.8	1.6	-2.0	80.3*	-1.1
Cc1ccc(C(=O)/C=C/c2ccc(-c3ccc(C)cc3)o2)cc1	-1.8	7.0	24.2	31.5	nt	nt
CCOC(=O)c1c(/N=C/C2=C(O)CC(C)(C)CC2=O)sc(C)c1C	3.4	-6.4	2.6	-6.8	nt	nt
Cc1nc(C)c2c(=O)cc(-c3ccccc3)[nH]c2n1	4.8	16.2	4.9	-0.6	nt	nt
COc1ccc(C(=O)Cn2c(Cl)nc3c2c(=O)n(C)c(=O)n3C)cc1	-0.5	1.3	-4.7	0.4	nt	nt
N#Cc1c(-c2cccs2)cc(C2CC2)nc1SCC(N)=O	36.0*	0.0	0.3	9.1	30.7*	3.1
COc1ccc(-n2c(C)cc(/C=C3\C(=O)NN(c4ccccc4)C3=O)c2C)cc1	3.8	14.2	1.0	10.1	nt	nt
CCOC(=O)[C@H]1[C@H]2COc3ccc(Cl)cc3[C@@H]2N2C(=O)c3ccc(Cl)cc3NC(=O)[C@@]12C	76.9*	-2.2	nt	22.0	81.8*	12.8
COc1ccc(-c2csc(N3C(=O)CNC3=S)n2)cc1	81.6*	-1.2	-8.1	-0.2	43.6*	-11.2
Cc1c(C(=O)NCc2ccc3c(c2)OCO3)sc2nc(-c3ccc(F)cc3)cn12	36.8*	-5.0	-2.2	8.0	7.7	4.5
O=Cc1ccc(OC2OCCOC2Oc2ccc(C=O)cc2)cc1 (stereo not drawn)	-11.7	-13.9	3.8	20.7	nt	nt
CC(=O)c1ccc(N(C(=O)CNC(=O)c2ccco2)C(C(=O)NC2CCCC2)c2cccnc2)cc1 (stereo not drawn)	1.8	-2.3	5.9	8.4	nt	nt
O=[N+]([O-])c1ccc(C[n+]2cc(-c3ccc(Cl)c(Cl)c3)n3c2CCCCC3)cc1	33.1*	-6.0	-47.2	-7.1	0.1	10.3
